Only some compounds are listed: those with a hit (about 4.9% of all), similar ones and a draw of the others.
STAT1 inh – STAT1 signaling inhibition; 200,000 tested, 0.35% active; inhibition, % at 5.5 µM; AID 920; NIH 3T3 STAT1-luciferase reporter, IFN-gamma, luminescence;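 active = inhibition above a set limit, the mean inhibition across all tested compounds plus 3 SD, cut at about 34% in these data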;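 also: 0% = IFN-gamma with DMSO and 100% = IFN-gamma with 300 µM nifuroxazide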
APP 5'UTR act – activates APP 5'UTR luciferase reporter; 190,000 tested, 1% active; SH-SY5Y APP 5'UTR luciferase reporter, luminescence; zero percent = DMSO vehicle wells; activation, % at 2 µM;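 active = activation above a set limit, based on mean plus 3 SD of controls, cut at about 140% in these data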
STAT3 inh – inhibitors of IL-6 induced STAT3 signaling; 190,000 tested, 0.89% active; inhibition, % at 5.5 µM; U3A cells, IL-6 STAT3-luciferase reporter, luminescence; host cell line lacks STAT1; AID 862;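 active = inhibition above the mean inhibition across all screened compounds plus 3 SD, cut at about 44% in these data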;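 also: 0% = DMSO only wells and 100% = 100 µM nifuroxazide control wells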
STAT1 activator – activators of IFN-gamma induced STAT1 signaling. NIH 3T3 STAT1-luciferase reporter, luminescence; 100% = IFN-gamma alone, no compound. activation (% of control), % at 5.5 µM. 200,000 tested, 2.6% active. AID 932;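 active = activation above the screen-wide mean activation plus 3 SD, cut at about 130% in these data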;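 also: raw ratio to IFN-gamma control signal so 100% means no change and 0% no light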
STAT3 activator – STAT3 signaling activation. activation (% of control), % at 5.6 µM. 190,000 tested, 0.91% active. U3A cells, IL-6 STAT3-luciferase reporter, luminescence; 100% = signal with IL-6 EC80 alone;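 active = activation above the screen-wide mean of compound activation plus 3 SD, cut at about 130% in these data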;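 also: 0% = background luminescence of wells with medium and substrate only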
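Material: STAT3-luciferase reporter U3A cells. Controls: IL-6-treated wells, 100% activation. Read-out: % activation versus median of IL-6-stimulated wells. Probe or stimulus: IL-6 stimulus at 33 ng/mL final. Timing: compound 1 h, then IL-6 6 h at 37 °C. Signal: reporter luminescence signal.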
NF-kB neuron act – compounds increasing NF-kB expression in human neuronal cells; NF-kB reporter expression; stronger effect = higher value; fold change at 12.5 µM; 190,000 tested, 1.6% active; in the data active = fold change above about 3.3
* = called active by the depositor; . = no result shown.

SMILES | STAT1 inh | APP 5'UTR act | STAT3 inh | STAT1 activator | STAT3 activator | NF-kB neuron act
COc1ccc2cc(CO)c(Cl)nc2c1 | -14.6 | -1.4 | 1.4 | 113.8 | 98.7 | 1.78
COc1ccc(-n2nc([N+](=O)[O-])c(=NCCc3ccc(Cl)cc3)n2O)cc1 | -2.6 | 11.2 | 8.8 | 102.3 | 98.3 | 1.28
O=C(c1ccco1)N1CCc2ccccc21 | -36.1 | 54.6 | 19.9 | 133.6* | 89.8 | 2.26
COc1cccc(-c2nnc(NC(=O)c3ccc4ncsc4c3)o2)c1 | -3.9 | -0.6 | 7.4 | 103.5 | 93.7 | 1.22
Cc1ccc2c(c1)N(CC(=O)OCC(=O)NCc1ccccc1)C(=O)CO2 | -1.6 | 12.6 | 8.0 | 99.6 | 99.1 | 1.11
CC(=O)Nc1ccccc1NC(=O)C/C(C)=N/NC(=O)c1ccccn1 | -35.9 | 103.5 | 1.8 | 131.1* | 100.5 | 1.36
Nc1nc(-c2cccc(F)c2)cs1 | -16.6 | 17.7 | -4.2 | 113.7 | 105.6 | 3.36*
CCC(=O)Nc1cccc(-c2nc3ccccc3o2)c1 | -9.8 | -12.8 | 7.6 | 109.1 | 95.4 | 1.47
COc1ccc(CN2CCN(CCc3ccccc3)C(CCO)C2)cc1Cn1cncn1 (configuration not stated) | 4.6 | -7.0 | 5.5 | 94.1 | 97.3 | 0.95
Cc1cc(C)nc(Nc2n[nH]c(-c3ccc(N)cc3)n2)n1 | -54.0 | . | 5.1 | 156.3* | 95.8 | 3.17
COc1ccc2oc(C(=O)NC(C)(C)C)c(C)c2c1 | -54.2 | 80.2 | -15.2 | 145.5* | 116.9 | 0.96
Cc1onc(-c2ccccc2Cl)c1C(=O)OCC(=O)Nc1cccc(S(=O)(=O)N2CCOCC2)c1 | 18.7 | -6.0 | 16.8 | 82.2 | 90.8 | 0.55
Cc1ccccc1C(=O)OCc1cnc(Cl)s1 | -6.4 | -1.8 | 18.1 | 104.1 | 87.8 | 1.32
O=C(CN(c1ccc(F)cc1)S(=O)(=O)c1ccccc1)NCCSC1CCCCC1 | -0.3 | 13.2 | -11.8 | 100.2 | 107.4 | 0.72
CNCc1nc2ccccc2[nH]1 | -3.8 | -16.5 | 0.8 | 104.1 | 101.3 | 1.02
Nc1nnc(SCC(=O)c2ccc3ccccc3c2)s1 | -20.3 | 21.4 | -7.3 | 118.7 | 113.3 | 3.72*
CCOc1ccc(/C=N/n2c(SC)nnc2-c2ccccc2)cc1OCC | -7.2 | 11.6 | -1.3 | 106.6 | 101.3 | 5.54*
Cn1nc(C(=O)OCc2ccc(F)cc2)c2ccccc2c1=O | 18.8 | 2.1 | 34.8 | 82.2 | 75.5 | 1.47
Cc1ccccc1Nc1ncnc2c1cnn2-c1ccccc1 | -30.6 | 23.1 | -6.7 | 129.6* | 105.6 | 2.56
CC(=O)c1ccc(N2CCN(C(=S)Nc3cccc(F)c3)CC2)cc1 | -15.9 | 8.0 | 15.6 | 114.5 | 87.9 | 0.65
CSc1nc2ccc3nc(NC(=O)c4ccccc4)sc3c2s1 | -43.3 | 17.8 | 18.3 | 139.2* | 91.7 | 1.95
Cc1ccccc1-n1nnnc1Sc1nnnn1-c1ccccc1 | 26.4 | -5.0 | -0.4 | 75.5 | 104.2 | 0.62
CC(C)OC(=O)c1ccc(NC(=O)C2C3CC4OC(=O)C2C4C3)cc1 (configuration not stated) | -36.2 | 47.4 | -12.1 | 133.3* | 112.9 | 1.17
O=C(CN1C(=O)/C(=C\c2cccc(Cl)c2)Oc2ccccc21)N1CCN(c2ccccn2)CC1 | 1.7 | -10.7 | -8.9 | 100.0 | 112.1 | 0.95
Cc1ccc(C(=O)NCC(=O)OC(C)C(=O)Nc2ccc(N(C)C)cc2)cc1C (configuration not stated) | 2.2 | 6.0 | 0.4 | 97.7 | 103.0 | 1.22
SMILES | STAT1 inh | APP 5'UTR act | STAT3 inh | STAT1 activator | STAT3 activator | NF-kB neuron act
CC1=CC2=NC(=O)CC(C)(C(=O)N(CC(=O)NC(C)(C)C)Cc3cccs3)N2C=C1 (configuration not stated) | -6.9 | 2.5 | 10.4 | 106.2 | 96.2 | 1.14
CCCNC(=O)C1CNc2ccccc2O1 (configuration not stated) | -6.5 | -8.0 | -34.4 | 106.0 | 134.0* | 1.06
COc1ccc(N(CCCN2C(=O)c3cccc4cccc(c34)C2=O)C(=O)c2ccncc2)cc1 | -33.7 | 3.5 | -13.8 | 129.7* | 112.6 | 0.9
CN(C)C(=O)c1cc2cc(Br)ccc2s1 | -11.2 | 28.1 | 23.2 | 110.6 | 81.4 | 1.3
COc1cc(/C=N/Nc2ccc(Cl)c(C(=O)O)c2)ccc1OCC(=O)N1C(C)CCCC1C (configuration not stated) | 9.7 | -25.1 | -5.1 | 91.5 | 104.7 | 1.16
Cc1ccc(C(=O)NCCc2ccc(F)cc2)s1 | -35.2 | 161.7* | 12.9 | 129.1* | 93.2 | 4.19*
COc1ccc(CNc2nc3nc(-c4ccccc4)cc(=O)n3[nH]2)cc1OC | 2.4 | -2.0 | -4.3 | 97.8 | 106.7 | 1.19
Cc1cc(C)nc(-n2nc(C)c(Sc3ccc(F)cc3)c2N)n1 | -33.1 | 165.4* | -28.0 | 130.7* | 124.7 | 3.04
